The record followed here is ChEMBL document CHEMBL1154235, “Rational design and semisynthesis of betulinic acid analogues as potent topoisomerase inhibitors” (J Nat Prod, 2009).

The target of experiment [1] is DNA topoisomerase 2-alpha (Homo sapiens) (UniProt P11388). Nature of the experiment: Inhibition of topoisomerase 2 alpha catalytic activity assessed as decatenation of kinetoplast DNA at 100 uM after 15 mins by agarose gel electrophoresis.
Experiment [2] has as its system MDA-MB-231. In words: Antiproliferative activity against human MDA-MB-231 cells after 3 days by MTT assay. Format: functional, cell-based. Particulars: MDA-MB-231, 72 h. The method in brief:
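MDA-MB-231 cells kept in RPMI 1640 with 10% heat-inactivated FBS and 25 mM HEPES at 37 °C in 5% CO2. Plated at about 15 000/well and preincubated 1 day, then exposed to compound for 3 days at 37 °C, with doses in triplicate. MTT added for 4 h, formazan dissolved in detergent overnight at room temperature in the dark, OD read at 580 nm against a cell-free blank. Cell numbers from a calibration curve; IC50 from dose-response curves.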
In general terms: Tetrazolium dyes change colour on reduction, which living cells bring about.

For a further experiment, the system named is HL-60(TB). In words: Cytotoxicity against human HL-60(TB) cells assessed as cell growth at 10 uM. Format: functional. As to conditions: read-out: Activity. The method, boiled down:
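Single-dose screen run externally by the NCI Developmental Therapeutics Program across its 60 human tumour cell line panel. Compound tested at 10 µM.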

Another experiment relates to K562. Nature of the experiment: Cytotoxicity against human K562 cells assessed as cell growth at 10 uM. Format: functional. Particulars: read-out: Activity. The method, boiled down: (§1)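 Single-dose screen at 10 µM against the 60 human cell line panel, run by the NCI Developmental Therapeutics Program and scored as cell growth.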
The next experiment deals with HOP-92. Nature of the experiment: Cytotoxicity against human HOP92 cells assessed as cell growth at 10 uM. As to conditions: read-out: Activity. Format: functional. The method, boiled down:
as §1

The next experiment relates to NCI-H226. Nature of the experiment: Cytotoxicity against human NCI-H226 cells assessed as cell growth at 10 uM. Format: functional. As to conditions: read-out: Activity. The method in brief: as §1
In a further experiment the test system is NCI-H460. Nature of the experiment: Cytotoxicity against human NCI-H460 cells assessed as cell growth at 10 uM. The class given is functional. As to conditions: read-out: Activity. The method, boiled down: as §1
Another experiment deals with HCT-116. Nature of the experiment: Cytotoxicity against human HCT116 cells assessed as cell growth at 10 uM. The class given is functional. As to conditions: read-out: Activity. The method, boiled down: as §1
Another experiment has as its system SF-295. Nature of the experiment: Cytotoxicity against human SF295 cells assessed as cell growth at 10 uM. As to conditions: read-out: Activity. Format: functional. The method in brief: as §1
The next experiment relates to SNB-19. In words: Cytotoxicity against human SNB19 cells assessed as cell growth at 10 uM. The class given is functional. Particulars: read-out: Activity. The method in brief: as §1
A further experiment relates to SK-MEL-5. In words: Cytotoxicity against human SK-MEL-5 cells assessed as cell growth at 10 uM. Particulars: read-out: Activity. The class given is functional. The method in brief:
as §1

The test system of another experiment is UACC-62. In words: Cytotoxicity against human UACC62 cells assessed as cell growth at 10 uM. Format: functional. As to conditions: read-out: Activity.
Another experiment has as its system OVCAR-5. Nature of the experiment: Cytotoxicity against human OVCAR5 cells assessed as cell growth at 10 uM. As to conditions: read-out: Activity. The class given is functional. The method in brief: as §1
Another experiment concerns NCI/ADR-RES. Nature of the experiment: Cytotoxicity against human NCI/ADR-RES cells assessed as cell growth at 10 uM. Particulars: read-out: Activity. The class given is functional. The method, boiled down: as §1
Another experiment has as its system SK-OV-3. In words: Cytotoxicity against human SKOV3 cells assessed as cell growth at 10 uM. The class given is functional. As to conditions: read-out: Activity. The method, boiled down:
as §1

The next experiment concerns RXF 393. Nature of the experiment: Cytotoxicity against human […] cells assessed as cell growth at 10 uM. Format: functional. Particulars: read-out: Activity. The method, boiled down:
as §1

A further experiment relates to UO-31. In words: Cytotoxicity against human UO31 cells assessed as cell growth at 10 uM. As to conditions: read-out: Activity. The class given is functional.
The test system of a further experiment is DU-145. In words: Cytotoxicity against human DU145 cells assessed as cell growth at 10 uM. The class given is functional. As to conditions: read-out: Activity. The method, boiled down:
as §1

The subject of experiment [3] is MDA-MB-231. Nature of the experiment: Cytotoxicity against human MDA-MB-231 cells assessed as cell growth at 10 uM. As to conditions: read-out: Activity. The class given is functional. The method in brief:
as §1

Experiment [4] in a line: Cytotoxicity against human Hs 578T cells assessed as cell growth at 10 uM. Particulars: read-out: Activity. The class given is functional. The method, boiled down: as §1
A further experiment has as its system BT-549. In words: Cytotoxicity against human BT549 cells assessed as cell growth at 10 uM. As to conditions: read-out: Activity. Format: functional. The method in brief:
as §1

Another experiment concerns T47D. Nature of the experiment: Cytotoxicity against human T47D cells assessed as cell growth at 10 uM. The class given is functional. Particulars: read-out: Activity.

Activity calls are given as the source filed them. The calls are words filed in the database; no cut-off is given here.

Chain of DNA topoisomerase 2-alpha (Homo sapiens) (P11388 whole entry): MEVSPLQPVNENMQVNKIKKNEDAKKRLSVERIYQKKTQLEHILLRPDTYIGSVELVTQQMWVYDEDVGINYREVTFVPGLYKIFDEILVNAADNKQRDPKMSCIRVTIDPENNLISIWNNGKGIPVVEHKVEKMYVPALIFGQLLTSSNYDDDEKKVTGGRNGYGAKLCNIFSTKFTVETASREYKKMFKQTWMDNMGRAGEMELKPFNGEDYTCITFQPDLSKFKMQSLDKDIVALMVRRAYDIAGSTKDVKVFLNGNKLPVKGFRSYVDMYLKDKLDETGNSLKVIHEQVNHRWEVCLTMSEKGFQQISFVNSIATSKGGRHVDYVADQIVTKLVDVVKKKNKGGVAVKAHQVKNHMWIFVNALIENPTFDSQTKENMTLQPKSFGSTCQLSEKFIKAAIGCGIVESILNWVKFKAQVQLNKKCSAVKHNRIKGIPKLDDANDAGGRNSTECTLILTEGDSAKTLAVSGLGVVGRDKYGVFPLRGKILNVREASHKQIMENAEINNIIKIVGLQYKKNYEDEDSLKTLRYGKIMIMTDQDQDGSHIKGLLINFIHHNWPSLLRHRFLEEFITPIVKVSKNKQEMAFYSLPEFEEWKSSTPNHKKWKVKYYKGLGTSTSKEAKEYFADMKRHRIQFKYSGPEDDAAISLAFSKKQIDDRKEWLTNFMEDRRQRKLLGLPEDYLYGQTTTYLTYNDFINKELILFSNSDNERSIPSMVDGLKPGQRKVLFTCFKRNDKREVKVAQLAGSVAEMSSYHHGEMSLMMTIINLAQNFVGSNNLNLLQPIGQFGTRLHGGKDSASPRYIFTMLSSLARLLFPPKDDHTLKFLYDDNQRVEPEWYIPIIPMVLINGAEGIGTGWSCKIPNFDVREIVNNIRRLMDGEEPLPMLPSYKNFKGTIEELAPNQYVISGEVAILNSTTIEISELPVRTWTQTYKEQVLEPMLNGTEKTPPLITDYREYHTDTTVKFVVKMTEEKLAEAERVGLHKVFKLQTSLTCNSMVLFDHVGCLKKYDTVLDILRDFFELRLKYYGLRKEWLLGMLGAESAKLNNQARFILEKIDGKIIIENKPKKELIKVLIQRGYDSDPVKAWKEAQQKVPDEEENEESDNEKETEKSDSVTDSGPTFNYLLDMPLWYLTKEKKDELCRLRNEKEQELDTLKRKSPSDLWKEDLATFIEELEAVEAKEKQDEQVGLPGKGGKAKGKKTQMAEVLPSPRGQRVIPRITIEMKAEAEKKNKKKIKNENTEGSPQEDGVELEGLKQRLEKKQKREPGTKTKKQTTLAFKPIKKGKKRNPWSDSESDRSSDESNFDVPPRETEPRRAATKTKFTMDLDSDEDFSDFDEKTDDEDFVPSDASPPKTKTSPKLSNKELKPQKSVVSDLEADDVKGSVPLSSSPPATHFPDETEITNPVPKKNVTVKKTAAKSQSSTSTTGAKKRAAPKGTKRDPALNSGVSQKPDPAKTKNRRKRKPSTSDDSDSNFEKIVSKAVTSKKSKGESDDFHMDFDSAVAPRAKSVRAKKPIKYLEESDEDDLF

The term IC50 denotes the midpoint of a concentration-inhibition curve. For `C=C(C)[C@@H]1CC[C@]2(C(O)=S)CC[C@]3(C)[C@H](CC[C@@H]4[C@@]5(C)CC[C@H](O)C(C)(C)[C@@H]5CC[C@]43C)[C@@H]12`, in [1], the inhibition result is “Active”. Moreover, the IC50 in the experiment on MDA-MB-231 [2] was greater than 25 µM. In addition, the growth at 10 µM worked out at 134% in the experiment with HL-60(TB); 127% in the experiment with K562; 158% in the experiment on HOP-92; 108% in the experiment on NCI-H226; 109% with NCI-H460; 85.2% with HCT-116. The growth at 10 µM with SF-295 amounted to 98.4%; with SNB-19, 113%; with SK-MEL-5, 99.7%; in the experiment with UACC-62 it was 96.8%; with OVCAR-5, 119%; with NCI/ADR-RES it was 113%. The growth at 10 µM with SK-OV-3 came out at 113%; in the experiment with RXF 393, 112%; with UO-31, 89.5%; in the experiment with DU-145, 130%; in the experiment with MDA-MB-231 [3], 114%; in experiment [4] it was 105%. For the same compound, the growth at 10 µM in the experiment with BT-549 was found to be 94.8%; in the experiment on T47D it was 98.5%.
